Source: the RNAGym collection of RNA variant scans (doi:10.1126/science.aae0568)
This sample holds only a part of the variants without activity.

B1: tRNA (parent)
chain: GUUCCGUUGGCGUAAUGGUAACGCGUCUCCCUCCUAAGGAGAAGACUGCGGGUUCGAGUCCCGUACGGAACG

Variants of: B1
Assay: yeast fitness relative to wild type (ratio to wild type); higher = fitter; tRNA-Arg(CCU), competitive growth, 37 C, YPD
Summary of the method: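 The tRNA-Arg(CCU) gene variants were made by chemical synthesis with a 3% per-site mutation rate at 69 sites and inserted at the native genomic locus of Saccharomyces cerevisiae. After pooling, the strains were competed in YPD at 37°C for 24 hours in six parallel replicates. Gene amplicons from the start population and each end population were read by 100-nucleotide paired-end sequencing, and Darwinian fitness relative to wild type was taken from genotype frequency changes. Genotypes needed ≥ 100 starting reads, and estimates < 0.5 were set to 0.5.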
GUUCCGUUGGCGUAAUGGGAACGCGUCUCCCUCCUAAGGAGAAGACUGCGGGUUUGAGUCCCGUACGGAACG [U19G C55U] showed a yeast fitness of 0.762.
For GUUCCGUGGGCGUAAUGGUAGCGCGUAUCCCUCCAAAGGAGAAGACUGCGGGUUCGAGUCCAGUCCGGAACG [U8G A21G C27A U35A C62A A65C], the yeast fitness was 0.568.
Variant GUUCGGUUGGCGUAAUGGUAACCCGUCUCCCUCCUCAGGAGAAGACUGCGGGUUCGAGUCCCGUACGGAACG [C5G G23C A36C] has a yeast fitness of no more than 0.5.
Work on GUUCCGUUGGCGUAAUGGUAACGCGUCUCCCUCCUAAGGAGGAGACUGUGAGUUCGAGUCCCGUACGGAACG [A42G C49U G51A] yielded a yeast fitness of 0.535.
With GUUCUGUUGGCGUAAUGGUAACGCGUCUCCCUCCUAAGGUGGAGACUGCGGGUUCGCGUCCCGUACGGAACG [C5U A40U A42G A57C] the yeast fitness was no more than 0.5.
Variant GUUCCGUUGGCGUAAUGGUAACGCCUCUCCCUCCUAAGGAGAUGGCUGCGGGUUCGAGUCCCGUACGGAACG [G25C A43U A45G] has a yeast fitness of 0.518.
For GUUCCGUUGGCGUAAUGGUAACGCGUCUCCCUCCUAAGGAGAAGACUGCGGGUUCGAGUCCCGUAAGGCACG [C66A A69C], the yeast fitness was 0.665.
In the case of GUUCCGUUGGCGUAAAGGUAACGCGUCUCCAUCCUAAGGAGAAGACUGCGAGUUCGAGUCCCGUACGGAACG [U16A C31A G51A], the yeast fitness is reported as 0.552.
GUUCCGUUGACGUAAUGGCAACGCGUCUCCCUCCUAAGGAGAAGACUAGGGGUUCGAGUCCCGUACGGAACG [G10A U19C G48A C49G] showed a yeast fitness of 0.56.
For GUUCCGUCGGCGUAAUGGUAACGCGUGUCCCUCCUAAGCAGAAGACUGCGGGUUCGAGUCCCGUACGGAACG [U8C C27G G39C], the yeast fitness was no more than 0.5.
Work on GUUCCGAAGGCGUAAUGGUAACGCAUCUCCCUCCUAAGGCGAAGACUGCGGGUUCGAGUUCCGUACGGAACG [U7A U8A G25A A40C C60U] yielded a yeast fitness of no more than 0.5.
Work on GUUCCGUUGGCGUAGUGGGAACGCGUCUCCCUCCUAAGGGGAAGACUGCGGGUUCGAGUCCCGUACGGAACG [A15G U19G A40G] yielded a yeast fitness of 0.582.
GUUCCGUUGGCGUAGUGGUAACGCGUCUGCCUCCUAUGGAGAAGACUGCGGGUUCGAGUCCCGUACGGAACG [A15G C29G A37U] gave a yeast fitness of no more than 0.5.
For GUUCCGUUGGCGUAAUGGUAACGCGUCUCCCUCCUAAGCAGAAGACUGCGGGUUCGAGUGCCGUACCGAACG [G39C C60G G67C], the yeast fitness was no more than 0.5.
GUUCCGUUGGCGUAAUGGUAACGCCUCUCCUACCUAAGGAGAAGACUGCGGGUUCGAGUCCCGUACGGAACG [G25C C31U U32A] showed a yeast fitness of no more than 0.5.
Variant GUUCCGUUGGCGUAAUGGUAACGCGUCUACCUCCUAAGGAGAAGACUGCGGGUUCGCGACCCGUACGGAACG [C29A A57C U59A] has a yeast fitness of 0.55.
With GUUACGUUGGCGUAAUGGUAAGGCGUCUCCCUCCUAAGGCGAAGACUGCGGGUUCGAGUCCCGUACAGAACG [C4A C22G A40C G67A] the yeast fitness was 0.61.
With GUUCCGUUGGCGUAAUGGUAACGCGUCUCGCUGCUAAGGAGAAGACUCCGGGUUCGAGUACCGUACGGAACG [C30G C33G G48C C60A] the yeast fitness was 0.586.
Variant GCUCCGUUGGCGUAAAGGUAACGCGUCUCCCUCCUAAGGGGAAGACUACGGGUUCGAGUCCCGUACGGAACG [U2C U16A A40G G48A] has a yeast fitness of no more than 0.5.
Variant GUUUCGUUGGGGUAAUGAUAACGCGCCUCCCUCCUAAGGAGAAGACUGCGGCUUCGAGUCCCGUACGGAACG [C4U C11G G18A U26C G52C] has a yeast fitness of no more than 0.5.
In the case of GCUCCGUUGGCGUAAUGGUAACGCGUCUCCCUCCUAAGGAGAACACUGCGGGUUCGAGUCCCGUACGGAACG [U2C G44C], the yeast fitness is reported as 0.846.
With GUUUCCUUGGCGUAAUGGUAACGCGUCUCCCUACUAAGGCAAAGACUGCGGGUUCGAGACCCGAAGGGAACG [C4U G6C C33A A40C G41A U59A U64A C66G] the yeast fitness was no more than 0.5.
Variant GAACCGAUGGCGUAAUGGUAACGCGUCUCCCUCCUAAGGAGAAGACUGCGGGUUCGGGUCCCGUACGGAACG [U2A U3A U7A A57G] has a yeast fitness of no more than 0.5.
GUUCCGUUGGCCUAAUGGUAACGCGUCUCCCUCCUAAGGAGUAGACUGCGGGUUCGAGUCCCGUACGGAACG [G12C A42U] gave a yeast fitness of 0.698.
With GUCCCGUUGGCGUAAUGGUAACGCGUCUCCCUCCUAAGGAGAAGACUGCGCGUUCGAGUCCCGUACGGAACG [U3C G51C] the yeast fitness was 0.521.
With GUUCUGUUGGCGUAAUGGUAACGCGUCUCCCUCCUAAGGAGAAGUGUGCGGGUUCGAGUACCGUACGGAACG [C5U A45U C46G C60A] the yeast fitness was 0.597.
With GUUCCGUUGGGGUAAUGGUAACGCGUCUCCCUGCUAAGGAGAAGACUGCGGGUUCGAGUCCCGUACGGUACG [C11G C33G A69U] the yeast fitness was no more than 0.5.
GUUACGUUGGCGUAAUGGUAACGCGUCUCCCUCCUAAGGAGAAGACUGCGAGUUCGAGUCCCGUACGGAACG [C4A G51A] showed a yeast fitness of 0.725.
In the case of GUUCCGUUGGUAUAAUGGUAACGCGUCUCCUUCCUAAGGAGAAGACUGCGGGCUCGAGUCCCGUCCGGAACG [C11U G12A C31U U53C A65C], the yeast fitness is reported as no more than 0.5.
GUUCCGUUGGCGUAAUCGUAACGCGUCUCGCUCCUAAGGAGAAGACUGCGGGUUGGAGUCCCGUACGGAGCG [G17C C30G C55G A70G] gave a yeast fitness of no more than 0.5.
For GUUCCGUUAGCGUAAUGGUAAGGCGUCUCCCUCCCAUGGAGAAGACUGCGGGUUCGAGUCCCGUACGGAACG [G9A C22G U35C A37U], the yeast fitness was 0.535.
For GUUUCGUUGGCGUAAUGGUAACGGGACGCCCUCCUAAGGAGAAGACUGCGGGUUCGAGUCCCGUACGGAACG [C4U C24G U26A U28G], the yeast fitness was 0.539.
Variant GUUCAGUUGGCGUAAUGGUAACGCGUGUCCCUACUAAGGUGAAGACUCCGGGUACGAGUCCCGUACGGAACG [C5A C27G C33A A40U G48C U54A] has a yeast fitness of 0.506.
GUUCCGUUGGCGUAAUGGUAACGCGUCUCCCUCAUAAGGAGUAGGCUGCGGGUUCGAGUCCCGUACGGAACG [C34A A42U A45G] showed a yeast fitness of no more than 0.5.
In the case of GUUCCGUUGGCGUAAUGGUAACGCGUCUCCCUCCCAAGGAGAAAAGUGCCGGAUCGAGUCCCGUAAGGAACG [U35C G44A C46G G50C U53A C66A], the yeast fitness is reported as no more than 0.5.
Work on GUUCCGUUGGCGUAAUGGUAACGCGUCUCCCACCUAAGGAGUAGACUGCGGGUUCGAGUCCCGUACGGAACG [U32A A42U] yielded a yeast fitness of 0.861.
GUUACGUUGGCGUAAUGGUAACGCGUCUCCCUCCUAAGGAGAAGACUGCGGGUUCGAGUCCCGUACCGAACG [C4A G67C] showed a yeast fitness of 0.69.
GUUCCGUUGGCGUAAUAGUAACGCGUCUCCCUCCUACGGAGAAGACUGCGGGUUCGAAUCCCGUACGGAACG [G17A A37C G58A] showed a yeast fitness of 0.551.
